# Laboratory results from the RNAGym collection of RNA variant scans (doi:10.1126/science.aae0568).
# This sample holds only a part of the variants without activity.
# B1: tRNA (parent)
# chain: GUUCCGUUGGCGUAAUGGUAACGCGUCUCCCUCCUAAGGAGAAGACUGCGGGUUCGAGUCCCGUACGGAACG
# Variants of: B1
# Assay: yeast fitness relative to wild type (ratio to wild type); higher = fitter; tRNA-Arg(CCU), competitive growth, 37 C, YPD
# Method in brief: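 Amplicons of the tRNA-Arg(CCU) gene were sequenced, 100-nucleotide paired-end, from the start population and from each end population of a pooled yeast competition. The competition, in six parallel replicates, lasted 24 hours in YPD at 37°C. Fitness relative to wild type was calculated from changes in genotype frequencies. Genotypes had to have ≥ 100 starting reads, and estimates < 0.5 were set to 0.5.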
row,Variant,yeast fitness
1,G12C G52A,0.745
2,G12C G52C,0.563
3,G12C A36C A40U C66U A69U,≤ 0.5
4,G12C A20C A36G,0.581
5,G12C C33G C34U A36C A43G G52C C60U,0.608
6,G12C A14C A15G A37C,0.606
7,G12A U16C C27A,≤ 0.5
8,G12C U26A C33A C34G A69C,≤ 0.5
9,G12A U19A G52C,≤ 0.5
10,G12C U47A G68C,0.533
11,G12C A15C A20U U53A U59G,≤ 0.5
12,G12A U26C C62U,0.579
13,G12A U13C G44C,0.554
14,G12C G51C U59G,≤ 0.5
15,G12U A15G,0.814
16,G12A U28C A40C G48A,0.61
17,G12C A20U C30U A65G A69C,≤ 0.5
18,U13A A14U A20U,0.835
19,G12C G18A,0.823
20,G12C C27U C33G G38C,≤ 0.5
21,G12C A20U G25A A36G,≤ 0.5

row,Variant,yeast fitness
1,G12C A43G G51C U59C C62G A70U,≤ 0.5
2,G12A U19G U35C A40U A42G,≤ 0.5
3,G12A U28G C30U A36C,≤ 0.5
4,G12C A14G A15C G52C,≤ 0.5
5,G12C U16A C49G,0.593
6,G12C C62U A70U,0.606
7,G12C A15G G44C A57U,0.69
8,G12C A20C C31G G51C,≤ 0.5
9,G12C C22U U54C A65U,0.531
10,G12C G51A U59A C62G,≤ 0.5
11,G12C U16A C60G C61U G63A G68A,≤ 0.5
12,G12C U16A C27G A36G C46U C61U G68A,≤ 0.5
13,U13A A14G A37C G50C G51C,0.566
14,G12A U16A A45U,0.629
15,G12C U19G G25A U59A U64A,0.623
16,G12C U26C A43C U54C,≤ 0.5
17,G12C A21G U26C C31U,≤ 0.5
18,G12A U35A G58A C66G G68A,≤ 0.5
19,G12C C33G A37G A40C C49G G67C,0.539
20,G12C U26A C33A C34G,0.55
21,G12A U28G C33G A69U,≤ 0.5

row,Variant,yeast fitness
1,G12C C31U U59A,0.6
2,G12C U13C A20C C24G G39C U64A,≤ 0.5
3,G12C G39A,0.75
4,G12C A15C,0.67
5,G12A U19C G23A U32C A43C,≤ 0.5
6,G12A U26C,0.878
7,G12A U26A,0.941
8,G12A U26A A70U,0.523
9,G12C C61A A65U,≤ 0.5
10,G12C C33G C34U A36C A43G G52A G58C U64G A65G,≤ 0.5
11,G12C A45G U47C,0.502
12,G12C C62G A65C,≤ 0.5
13,G12C C29U A36U,≤ 0.5
14,G12C A45U G58C A65U A70U,≤ 0.5
15,G12C G41A A65C,≤ 0.5
16,G12C U35A G41C,≤ 0.5
17,G12C A37U G44C,0.538
18,G12C G41C A57G,0.562
19,G12C A42G,0.902
20,G12C A20U G25A U59A,≤ 0.5
21,G12A U19C A42U G48C C55U,0.593

row,Variant,yeast fitness
1,G12A U16A C27G,≤ 0.5
2,G12C A37G U54A A65C,≤ 0.5
3,G12C G67A A69C,≤ 0.5
4,G12C G67A A69G,0.534
5,G12C G18C C27A G38C C49G,≤ 0.5
6,G12C A40G A70G,0.567
7,G12C C61A C62A,≤ 0.5
8,G12C C27G C30A,≤ 0.5
9,G12C U35C A37G G38A A45U A70G,≤ 0.5
10,G12C U28G A37G G41A G48A A65U C66U,≤ 0.5
11,G12C G25A U54C,0.635
12,G12C A37G G38A U47A,≤ 0.5
13,G12C A69U,0.935
14,G12C A69G,0.82
15,G12C G39A A70G,0.537
16,U13A A14G C30G,≤ 0.5
17,G12A U35C A37C C62U A65C,≤ 0.5
18,G12C G25A A43C,0.639
19,G12C A21G G58C,0.892
20,G12C C24U G48C A69C,≤ 0.5
